Bioassay records: PubChem, several laboratories
Most compounds without a hit are left out; they make up all but 3.9% or so of the library.
TAAR1 antagonist = antagonists of human TAAR1 | Q96RJ0 | AID 624466 | inhibition, % at 3 µM | CHO RD-HGA16 TAAR1, Fluo-8 calcium fluorescence, antagonist | 360,000 tested, 1.5% active;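 active means inhibition above a per-plate cutoff, the mean inhibition of test compounds on that plate plus 3 SD, cut at about 49% in these data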
Target sequence (Q96RJ0 whole entry, looked up): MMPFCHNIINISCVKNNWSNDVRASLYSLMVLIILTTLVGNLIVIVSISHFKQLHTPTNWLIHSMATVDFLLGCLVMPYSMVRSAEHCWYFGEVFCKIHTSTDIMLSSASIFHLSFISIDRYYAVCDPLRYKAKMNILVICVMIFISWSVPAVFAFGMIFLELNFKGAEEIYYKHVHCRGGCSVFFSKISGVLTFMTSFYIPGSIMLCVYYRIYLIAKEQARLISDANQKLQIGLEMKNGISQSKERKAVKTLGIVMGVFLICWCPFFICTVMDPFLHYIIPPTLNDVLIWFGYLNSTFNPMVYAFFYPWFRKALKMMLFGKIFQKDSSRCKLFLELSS
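Test system: CHO RD-HGA16 cells bearing hTAAR1 | Reagent: β-PEA, EC80 | Compound dosing: 3 µM, single point | Schedule: Dye loading 75 min at 37 °C, then 30 min room temperature | Signal: Calcium fluorescence with Fluo-8 | Evaluation: Percent inhibition of PEA-evoked calcium signal, max/basal emission ratio | Control set: DMSO-only wells and EC80 β-PEA-stimulated wells | Repeats: Singlicate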
TMEM16A inh = blocks the mouse calcium-activated chloride channel TMEM16A. HEK293 TMEM16A/YFP iodide influx fluorescence, ionomycin. normalized B-score (activity score, 25-100; higher = stronger inhibition) at 10 µM. 310,000 tested, 1.2% active. AID 588511;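 active means ratio plate-corrected score three or more library SD toward inhibition, starting fluorescence score within five deviations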;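 further: score derived from kinetic fluorescence span divided by baseline fluorescence per well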
CRFR2-BP ag = CRF-BP/CRF-R2 complex agonism. HEK293 CRF-R2/CRF-BP, calcium dye fluorescence (FLIPR); percent of saturating CRF peptide response. activation, % at 13.2 µM. 350,000 tested, 0.46% active. AID 588473;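 active means activation of at least 50%, plus an integration ratio under a set limit after plate pattern correction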
CRFR2-BP antag = CRF-BP/CRF-R2 complex antagonism; inhibition, % at 11.8 µM; 350,000 tested, 0.59% active; HEK293 CRF-R2/CRF-BP, CRF-induced calcium fluorescence;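 active means inhibition of the ligand-induced calcium signal above about 50% at the single tested concentration, limit read from the data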
TMEM16A act = mouse TMEM16A channel activation, primary screen; AID 623877; B-score at 10 µM; Q8BHY3; 340,000 tested, 0.3% active; HEK293 TMEM16A/YFP-H148Q/I152L, iodide quench fluorescence; hits give low values;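 active means fluorescence-ratio B-score plate-corrected deviation score at least 3 library SD below zero, with starting fluorescence score within 5 deviations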;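 further: channel opened by trigger with iodide after compound preincubation; score built on the fluorescence ratio of max minus min over baseline; more negative score means more quench and so TMEM16A activation or potentiation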
TAAR1 agonist = agonists of human TAAR1. AID 624467. activation, % at 3 µM. 360,000 tested, 0.99% active. Q96RJ0. CHO RD-HGA16 TAAR1, Fluo-8 calcium fluorescence; vehicle wells 0%, saturating PEA agonist 100%;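 active means activation above the mean activation of all test compounds in the run plus 3 SD, cut at about 38% in these data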
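Test system: RD-HGA16 (CHO) cells co-expressing Gα16 and hTAAR1; dosing: one-point dosing at 3 µM (nominal); timing: 17-24 h seeding, 75 min 37 °C dye, 30 min RT; signal: kinetic Fluo-8 calcium fluorescence; read-out basis: % activation relative to PEA EC100 response; controls: DMSO and PEA EC100; replicates: n 1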
A number is an active result; . = inactive; / = no result given.

SMILES | TAAR1 antagonist | TMEM16A inh | CRFR2-BP ag | CRFR2-BP antag | TMEM16A act | TAAR1 agonist
Cc1ccccc1NC(=O)Cc1nnc(N)s1 | . | . | . | . | . | .
O=C(CNC(=O)c1ccccc1Cl)NCCc1cccs1 | . | / | . | . | . | 40
C/C(=N\N1CCN(c2ccc(Cl)cc2)CC1)c1cccc([N+](=O)[O-])c1 | . | 25 | . | . | . | .
COc1ccc(N2CC(NS(=O)(=O)c3cccs3)CC2=O)cc1 (configuration not stated) | . | . | . | . | . | .
Cc1ccc(NC(=O)C2CC(=O)N(C(C)C)C2)cc1Cl (configuration not stated) | . | . | . | . | . | .
Cc1ccc(C)c(N2CCN(C(=O)C3CCN(S(=O)(=O)c4c(C)noc4C)CC3)CC2)c1 | . | . | . | . | . | .
COc1ccc(-c2cc(C)no2)cc1S(=O)(=O)N1CCN(C(=O)c2ccco2)CC1 | . | . | . | 75 | . | .
COc1cc2[nH]c(=O)n(CCCCCC(=O)NC3CCCC3)c(=O)c2cc1OC | . | . | . | 66.9 | . | .
O=C(Nc1cccc(Cl)c1)Nc1nnc([C@H]2C[C@H](O)[C@@H](CO)O2)s1 | . | / | / | / | / | .
CN(c1ccccc1)S(=O)(=O)c1ccc(-c2ccccc2)cc1 | 52 | 25 | . | . | . | .
O=C(Nc1nc2ccc(S(=O)(=O)N3CCCC3)cc2s1)C1CCCCC1 | . | . | . | . | . | 43.5
NC(=O)C1CCCN(CC(=O)Nc2ccccc2C(=O)NC2CC2)C1 (configuration not stated) | . | / | . | . | . | .
O=C(CSc1ccccc1)NN1C(=O)c2ccccc2C1=O | . | . | . | 122 | . | .
Cc1ccc(C(=O)OCC(=O)c2c[nH]c3ccccc23)cc1 | . | . | . | . | . | .
CC(=O)NC(C)(c1ccccc1)c1nc(-c2ccc(N(C)C)cc2)cs1 (configuration not stated) | . | / | / | / | / | .
Cc1cccnc1NC(=O)CNC(=O)C12CC3CC(CC(C3)C1)C2 | . | . | . | . | . | .
O=S(=O)(/N=S1\CC=CCN1S(=O)(=O)c1ccccc1)c1ccccc1 (configuration not stated) | . | / | . | . | . | 67.1
COc1cc(NC(=S)NCCC(c2ccccc2)c2ccccc2)c(OC)cc1Cl | . | . | . | 64.7 | . | .
O=C(NNC(=S)NC(=O)c1ccccc1[N+](=O)[O-])c1ccccc1O | . | . | . | . | . | .
COc1ccc(C(=O)O/N=C(\N)Cc2ccc(Cl)c(Cl)c2)cc1OC | . | . | . | 110 | . | .
CCCn1c(SCC(=O)N2CC(=O)Nc3ccccc32)nc2ccccc21 | . | . | 56 | . | . | .
O=C(Nc1ccc2c(c1)OCCO2)c1ccc(Br)c(S(=O)(=O)N2CCOCC2)c1 | 54 | / | . | . | . | .
CCOC(=O)COc1ccc(S(=O)(=O)Nc2cccc(SC)c2)cc1 | . | 25 | . | . | . | .
CCCc1cnc(NCCNCC(O)COc2ccc(Cl)c(Cl)c2)nc1 (configuration not stated) | . | . | . | . | . | .
O=C(COC(=O)c1ccc(O)cc1)Nc1cc(S(=O)(=O)N2CCOCC2)ccc1Cl | 53 | / | . | . | . | .
SMILES | TAAR1 antagonist | TMEM16A inh | CRFR2-BP ag | CRFR2-BP antag | TMEM16A act | TAAR1 agonist
CCOC(=O)c1sc(NC(=O)CCN2C(=O)C3CCCCC3C2=O)cc1C (configuration not stated) | 49 | / | . | . | . | .
Cc1c2ccccc2cc[n+]1CCCS(=O)(=O)[O-] | . | . | . | . | . | .
O=c1oc2ccccc2cc1-c1csc(Cc2nc(-c3ccc(Cl)cc3)cs2)n1 | . | . | . | . | . | .
O=C(Nc1cc(S(=O)(=O)N2CCCCC2)ccc1Cl)c1ccccc1NS(=O)(=O)c1ccc(F)cc1 | . | 25 | . | 108 | . | .
O=C(CCCc1ccccc1)NCCS(=O)(=O)N1CCN(c2ccccc2F)CC1 | . | . | . | . | . | .
OCCN1CCOCCOc2ccccc2OCCOCC1 | . | . | . | . | . | .
O=C1C=C(O)CC(c2ccc(Cl)c(Cl)c2)C1 (configuration not stated) | . | . | . | . | . | .
